Conditions in all cases: in vivo
The test system of data set [1] is Homo sapiens. Briefly: Dose normalized excretion in human with creatinine clearance of => 80 ml/min assessed as RO4957463 level at 1500 mg, iv administered as single dose after 24 hrs. The format is ADME, organism-based. The gist of the method:
(§1)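 After a single 1,500 mg i.v. infusion over 60 min, urine was collected 0–6, 6–12 and 12–24 h post-dose, with volume and pH recorded. Aliquots were mixed 1:1 with 0.5 M MOPS, protected from light and frozen at −70°C. Parent and metabolite were assayed by a validated method. CLR = Ae24/plasma AUC24. n = 8 per group, mean ± SD.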

Data set [2] has as its system Homo sapiens. Briefly: Renal clearance in human with creatinine clearance of 30-49 ml/min assessed as RO4957463 level at 1500 mg, iv administered as single dose after 24 hrs. Format: ADME, organism-based, Kidney. The gist of the method:
as §1

Data set [3] has as its system Homo sapiens. Briefly: Drug excretion in human with creatinine clearance of 50-79 ml/min assessed as RO4957463 level at 1500 mg, iv administered as single dose after 24 hrs. Format: ADME, organism-based. The gist of the method: as §1
Data set [4] concerns Homo sapiens. Briefly: Renal clearance in human with creatinine clearance of =< 30 ml/min assessed as RO4957463 level at 1500 mg, iv administered as single dose after 24 hrs. The format is ADME, organism-based, Kidney. An outline of the steps:
(§2)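 Single 1,500 mg i.v. infusion over 60 min, with 8 subjects per renal-function group (CL_CR by Cockcroft-Gault at screening). Urine was collected at 0–6, 6–12 and 12–24 h, volume and pH recorded, and aliquots mixed 1:1 with 0.5 M MOPS. Samples were frozen at −70°C, protected from light, and assayed by a validated method. CL_R = A_e24/AUC₂₄.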

The test system of data set [5] is Homo sapiens. Briefly: Dose normalized excretion in human with creatinine clearance of 30-49 ml/min assessed as RO4957463 level at 1500 mg, iv administered as single dose after 24 hrs. Format: ADME, organism-based. An outline of the steps: as §1
Data set [6] has as its system Homo sapiens. Briefly: Drug excretion in human with creatinine clearance of => 80 ml/min assessed as RO4957463 level at 1500 mg, iv administered as single dose after 24 hrs. The format is ADME, organism-based. An outline of the steps:
as §1

For data set [7], the system named is Homo sapiens. Briefly: Renal clearance in human with creatinine clearance of 50-79 ml/min assessed as RO4957463 level at 1500 mg, iv administered as single dose after 24 hrs. The format is ADME, organism-based, Kidney. The gist of the method: as §2
Data set [8] concerns Homo sapiens. Briefly: Drug excretion in human with creatinine clearance of 30-49 ml/min assessed as RO4957463 level at 1500 mg, iv administered as single dose after 24 hrs. The format is ADME, organism-based. The gist of the method: as §1
The test system of data set [9] is Homo sapiens. Briefly: Dose normalized excretion in human with creatinine clearance of =< 30 ml/min assessed as RO4957463 level at 1500 mg, iv administered as single dose after 24 hrs. The format is ADME, organism-based. The gist of the method:
as §1

For data set [10], the system named is Homo sapiens. Briefly: Drug excretion in human with creatinine clearance of =< 30 ml/min assessed as RO4957463 level at 1500 mg, iv administered as single dose after 24 hrs. The format is ADME, organism-based. The gist of the method: as §1
In data set [11] the test system is Homo sapiens. Briefly: Dose normalized excretion in human with creatinine clearance of 50-79 ml/min assessed as RO4957463 level at 1500 mg, iv administered as single dose after 24 hrs. Format: ADME, organism-based. An outline of the steps:
as §1

Data set [12] deals with Homo sapiens. Briefly: Renal clearance in human with creatinine clearance of => 80 ml/min assessed as RO4957463 level at 1500 mg, iv administered as single dose after 24 hrs. The format is ADME, organism-based, Kidney. The gist of the method:
as §2

As to `C[C@@H]1[C@H]([C@H](C(=O)O)[C@@H](C)O)N=C(C(=O)O)[C@H]1S[C@H]1C[C@@H](C(=O)N2CC[C@H](NC(=O)CNC(=N)N)C2)N(C)C1`, the Activity in the data set on Homo sapiens [1] was found to be 16%; in the data set with Homo sapiens [3] it was 279 mg; in the data set with Homo sapiens [5], 18.7%; in the data set with Homo sapiens [6], 240 mg; in the data set on Homo sapiens [8] it was 281 mg; with Homo sapiens [9], 13.1%. Moreover, the Activity is given as 194 mg with Homo sapiens [10] and 18.6% in the data set with Homo sapiens [11]. Also, the CL_renal with Homo sapiens [2] was 3.91 L/h; with Homo sapiens [4], 1.01 L/h; in the data set on Homo sapiens [7], 8.27 L/h; in the data set with Homo sapiens [12], 13.2 L/h.

These data come from ChEMBL document CHEMBL1275441, “Effect of impaired renal function on the pharmacokinetics of tomopenem (RO4908463/CS-023), a novel carbapenem” (Antimicrob Agents Chemother, 2008).
